An excerpt weighted towards active compounds, which were near 2.6% of everything screened.
Granule exo inh = blocks lytic granule exocytosis; 360,000 tested, 0.66% active; TALL-104 LAMP-1 surface exposure, flow cytometry; cells stimulated with thapsigargin and PMA; AID 651702; inhibition, % at 10 µM;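 active = inhibition above about 55%, limit read from the data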
MC4R ag barr = human MC4R agonism via beta-arrestin | P32245 | activation, % at 8.9 µM | 360,000 tested, 0.98% active | U2OS MC4R beta-arrestin complementation, luminescence; percent of melanotan II response, DMSO zero | AID 540308;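 active = activation above a per-plate cutoff, the mean activation of sample wells on that plate plus 3 SD, cut at about 8% in these data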
PGE2 EP2 inh = blocks the human prostaglandin E2 receptor EP2; P43116; C6 glioma cells expressing human EP2, cAMP TR-FRET; cells stimulated with saturating PGE2; inhibition, % at 25 µM; 260,000 tested, 0.52% active; AID 1422;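 active = percent inhibition above 40 after rounding to a whole number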;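 note: rat C6 glioma host cells with rolipram phosphodiesterase inhibitor present; the protocol text gives 20 µM as final concentration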
Target sequence (P43116 whole entry, looked up): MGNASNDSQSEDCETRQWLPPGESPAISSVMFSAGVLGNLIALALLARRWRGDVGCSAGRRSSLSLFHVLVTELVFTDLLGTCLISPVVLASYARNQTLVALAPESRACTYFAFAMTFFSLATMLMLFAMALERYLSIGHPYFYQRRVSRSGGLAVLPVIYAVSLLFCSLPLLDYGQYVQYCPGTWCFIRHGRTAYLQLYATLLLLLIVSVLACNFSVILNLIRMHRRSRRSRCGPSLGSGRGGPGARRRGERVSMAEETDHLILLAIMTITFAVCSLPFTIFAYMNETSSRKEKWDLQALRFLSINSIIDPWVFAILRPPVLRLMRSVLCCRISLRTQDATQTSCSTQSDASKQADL
T cell modulator = T cell immune modulators affecting CD8 T cell-vesicle binding; 2C CD8+ T cell-vesicle binding, flow cytometry; stronger effect = lower value; response (vesicle binding), % at 7 µM; 330,000 tested, 0.068% active; AID 2052;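 active = response, share of CD8 T cells binding vesicles, and their 90th percentile fluorescence all below set limits, cut at about 80% in these data, passing the limit was not always enough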;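 note: values below 100% mean blocked vesicle binding to the CD8+ T cells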
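Test system: purified 2C TCR transgenic mouse naive CD8+ T cells. Probe or stimulus: QL9-peptide-loaded Drosophila micro-vesicles bearing Ld, ICAM-1 and B7-1. Incubation: binding step 1.5 h, 37 °C, antibody labelling 20 min, ice. Measured by: flow cytometry of vesicle-bound cells.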
EP2 modulator = modulates human prostaglandin E2 receptor EP2 signaling; 260,000 tested, 0.83% active; EP2-expressing cells, cAMP HTRF FRET, PGE2 co-stimulation; induction, % at 25 µM; P43116; AID 940;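 active = compounds whose cAMP rise, as percent of the full-agonist control response, exceeds 60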;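 note: rat C6 glioma line stably carrying human EP2 under a CMV promoter; the protocol text gives 20 µM as final concentration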
MC4R antagonist = blocks human MC4R cAMP signaling; P32245; MC4R-expressing cells, MTII-stimulated cAMP, LANCE TR-FRET; inhibition, % at 6.5 µM; 360,000 tested, 0.48% active; AID 540295;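 active = inhibition above its plate's cutoff, the mean of tested wells on that plate plus 3 SD, cut at about 29% in these data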
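Material: human MC4R-expressing U2OS cells. Probe or stimulus: Melanotan II challenge. Dosing: 6.5 µM single dose. Times: 30-min compound, 1-h challenge, 1-h detection, room temperature. Technique: TR-FRET with Eu-cAMP and labeled anti-cAMP, 671 nm. Replication: singlicate.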
Numbers stand for hits; i = inactive; ? = inconclusive; nt = no result shown; ! = repeats disagree.

SMILES	Granule exo inh	MC4R ag barr	PGE2 EP2 inh	T cell modulator	EP2 modulator	MC4R antagonist
CCNC(=S)/N=C(/Nc1ccccc1)Nc1nc(C)cc(C)n1	i	i	i	i	70	i
CC(C)c1ccc(NS(=O)(=O)c2ccc3c(c2)oc(=O)n3C)cc1	i	i	nt	i	nt	i
O=C(Nc1ccccc1N1CCCCC1)c1ccco1	i	i	i	i	64	i
CC(=O)Nc1sc(C)c(C)c1C(=O)OCC(=O)NCc1ccc(F)cc1	i	i	nt	i	nt	i
Cc1cc(C)c2oc(C(=O)NCc3ccccc3)cc(=O)c2c1	i	i	nt	i	nt	i
Nc1ccc(C(=O)N2N=C(c3ccccc3)CC2(O)C(F)(F)F)cc1 (configuration not stated)	i	i	nt	i	nt	i
CC(C)c1ccc(S(=O)(=O)/N=C2/C=C(Sc3ncn[nH]3)C(=O)c3ccccc32)cc1	98.5	i	121.8	i	i	29.4
CCC(C)[C@@H](NC(=O)OC(C)(C)C)c1nnc(S(=O)(=O)Cc2cccc(C)c2)o1 (some centres not stated)	81	i	i	nt	i	i
Cc1ccc(OCC(=O)Nc2ccc(O)c(-c3nc4ccccc4o3)c2)cc1	i	8.6	nt	i	i	i
CCCCC(c1nnnn1CCOC)N1CCN(CC)CC1 (configuration not stated)	i	i	i	i	i	i
COc1ccc(-n2ncc3c(SCC(=O)N4CCCc5ccccc54)ncnc32)cc1	nt	nt	i	nt	i	nt
COc1ccccc1NC1=C(NC(C)=O)C(=O)c2ccccc2C1=O	90	i	i	nt	i	i
O=C(NCCc1ccc(Cl)cc1)C1CCC(CNc2nc(=S)[nH]c3ccccc23)CC1 (configuration not stated)	i	16.5	i	i	i	i
CCOC(=O)Cc1csc(NC(=O)C(CC(C)C)NC(=O)C2CCCCC2)n1 (configuration not stated)	i	i	i	i	i	i
CCCn1c(=O)c(C(=O)NCc2ccccc2OC)c(O)c2ccccc21	i	i	nt	i	nt	i
COc1cccc2c1C(=O)C=C(C)C2=O	63.9	i	i	i	i	i
CCOC(=O)c1c(NC(=O)Nc2ccccc2)sc(C)c1C	i	i	i	i	62	i
Cc1ccc(NC(=O)c2csc(-c3ccccc3)c2C)cc1	i	i	i	nt	i	i
COc1cc(N(C)C)ccc1C=c1c2ccccc2n2c1cc(-c1ccccc1)[n+]2C	99.6	i	nt	nt	nt	i
O=C1c2ccccc2-c2cc([N+](=O)[O-])c([N+](=O)[O-])cc21	nt	nt	64	nt	i	nt
CC(C)COP(=O)(OCC(C)C)C(Nc1ccccc1)c1ccccc1 (configuration not stated)	i	i	i	i	70	i
CC[C@H](C)[C@H](NC(N)=O)C(=O)Nc1ccc(OC)c(Cl)c1	i	i	i	i	i	i
CC(C)Cn1c(=O)c(C(=O)NCc2ccccn2)c(O)c2ccccc21	i	i	i	i	62	i
C=C[C@@H](C1=CC(=O)C(OC)=C(OC)C1=O)c1ccccc1	nt	nt	120.1	nt	i	nt
Cc1c(OCC(=O)N(C)C)ccc2c3c(c(=O)oc12)CCCCC3	i	i	i	i	i	i
SMILES	Granule exo inh	MC4R ag barr	PGE2 EP2 inh	T cell modulator	EP2 modulator	MC4R antagonist
CS(=O)(=O)c1ccccc1C(=O)Nc1ccc(-c2nc3ccccc3[nH]2)cc1	i	i	nt	i	nt	i
COc1cccc(N=c2oc3ccc(OC)cc3cc2-c2nc3ccccc3[nH]2)c1	i	8.5	i	i	i	i
C/C(=N\Nc1ccc([N+](=O)[O-])cc1[N+](=O)[O-])c1ccc(-n2nncc2C(C)(C)C)cc1	?	i	i	i	i	i
COc1cc([N+](=O)[O-])ccc1NC(=O)COC(=O)c1c[nH]c(=O)[nH]c1=O	i	i	nt	i	nt	i
CCC(=O)N1CCN(c2ccc(NC(=O)c3cccs3)cc2)CC1	i	i	i	i	i	i
O=C(Nc1ccc([N+](=O)[O-])cc1)Nc1ccc(N2CCOCC2)c2nonc12	77	i	i	i	i	i
Clc1cccc(Cl)c1C(Nc1nncs1)Nc1nncs1	nt	nt	52	nt	i	nt
COc1ccc2nc3ccccc3nc2c1NC(=O)c1ccc(Cl)cc1	i	9.1	i	i	i	i
O=C(NNc1nc(-c2ccccc2)cs1)c1ccc(F)cc1	i	i	i	i	i	i
CC(=O)NC1(c2ccccc2)CCN(CC(=O)Nc2ccccc2-c2ccccc2)CC1	nt	nt	nt	nt	i	nt
Cc1cc(C)cc(OCC(=O)Nc2ccc(N3CCCCC3)cc2)c1	i	8.8	nt	i	nt	i

Screening data: PubChem BioAssay, several laboratories
